A short description of series [1]: Chemical stability of the compound in serum-free DMEM cell culture media after 6 hrs by RP-HPLC analysis. The class given is physicochemical. In outline: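 Conjugate dissolved in water (20% of final volume), then diluted with serum-free DMEM to a final 0.5 mg/mL. Incubated at 37°C for 6 h with hourly sampling. Monitored by analytical RP-HPLC on a C18 or CN column, gradient of 0.1% TFA water/MeCN, detection at 220 nm.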

Series [2] in a line: Drug metabolism in rat liver lysosomal homogenate after 2 hrs by LC-MS analysis. The following applies: tissue homogenate. The class given is ADME, tissue-based. In a few lines: (§1)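 Conjugate at 0.1 µg/µL in 0.2 M NaOAc pH 5.0, mixed 1:1 (w/w) with rat liver lysosomal homogenate (protein 17.4 µg/µL by BCA). Incubated at 37°C; aliquots taken at 5 min and 1, 2, 4, 6, 8 and 24 h. Fragments identified by ESI ion-trap LC-MS on a C18 column with a formic acid/acetonitrile gradient, positive mode, m/z 100–2500.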

The test system of series [3] is HT-29. Put plainly: Cytostatic activity against human HT-29 cells compound incubated for 6 hrs followed by compound wash out measured after 72 hrs by MTT assay. Format: functional, cell-based. In a few lines:
(§2)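 Cells plated at 5×10^3 per well and grown 24 h. Exposed 6 h to compound in serum-free RPMI-1640 (2.6×10^-4–10^2 µM, six parallels per concentration), washed twice, then cultured 72 h in serum-containing medium. MTT added at 367 µg/mL final for 3.5 h; crystals dissolved in DMSO; OD540 minus OD620 read. Cytostasis% = [1−(OD_treated/OD_control)]×100; IC50 taken from a sigmoidal fit. Three independent experiments, averaged.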
In general terms: Tetrazolium dyes change colour on reduction, which living cells bring about.

For series [4], the system named is MCF7. The series is described as follows: Cytostatic activity against human MCF7 cells compound incubated for 6 hrs followed by compound wash out measured after 72 hrs by MTT assay. The class given is functional, cell-based. In a few lines: as §2
Series [5] relates to MCF7. Put plainly: Cellular uptake in human MCF7 cells after 6 hrs by flow cytometer. The class given is ADME, cell-based. The following applies: mcf7, 6 h. In a few lines: (§3)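 Cells plated at 1 x 10^5 per well, grown 24 h at 37°C, then exposed to conjugate in serum-free medium (0.16–100 µM) for 6 h at 37°C. Cells detached with trypsin/EDTA, resuspended in FCS-free medium and analysed by flow cytometry. Read-out is the percentage of daunorubicin-positive living cells. Duplicate samples at each concentration; each experiment repeated twice.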

Series [6] is described as follows: Metabolic stability […] assessed as alpha-chymotrypsin-mediated compound degradation after 6 hrs by LC-MS analysis. The class given is ADME, cell-free. The note with it: read-out: Drug degradation. In outline: (§4)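 Digestion with α-chymotrypsin at an enzyme:substrate ratio of 1:50 (w/w) in 100 mM Tris-HCl/10 mM CaCl₂, pH 7.8, at 25°C. Aliquots taken at 5 min and 1, 2, 4, 6, 8 and 24 h, quenched with acetic acid, and analysed by LC-MS for intact conjugate and cleavage fragments.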

Series [7] has as its system HT-29. Put plainly: Cellular uptake in human HT-29 cells after 6 hrs by flow cytometer. The class given is ADME, cell-based. The note with it: ht-29, 6 h. In outline: as §3
In general terms: In flow cytometry, cells or beads pass a laser one at a time.

The nature of series [8]: Drug metabolism in rat liver lysosomal homogenate after 24 hrs by LC-MS analysis. The following applies: tissue homogenate. Format: ADME, tissue-based. In a few lines:
as §1

In another series the test system is Serum. Put plainly: Metabolic stability […] assessed as alpha-chymotrypsin-mediated compound degradation after 24 hrs by LC-MS analysis. The class given is ADME, cell-free. In a few lines:
as §4

Series [9] has as its target T1, Gonadotropin-releasing hormone receptor (Homo sapiens, UniProt P30968).
T1 sequence (P30968 whole entry): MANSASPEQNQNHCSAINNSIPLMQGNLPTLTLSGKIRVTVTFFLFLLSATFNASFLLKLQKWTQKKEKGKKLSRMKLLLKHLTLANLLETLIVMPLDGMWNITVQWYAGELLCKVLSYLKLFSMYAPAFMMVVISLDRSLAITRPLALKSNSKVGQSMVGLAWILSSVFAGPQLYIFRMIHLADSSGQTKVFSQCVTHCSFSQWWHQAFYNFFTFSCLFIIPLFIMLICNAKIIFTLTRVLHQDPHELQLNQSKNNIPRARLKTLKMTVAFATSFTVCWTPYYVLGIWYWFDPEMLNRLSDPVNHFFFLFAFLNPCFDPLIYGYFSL
Put plainly: Displacement of [125I][D-Trp6]GnRH1 from GnRH receptor expressed in human pituitary membrane by gamma counting. Format: cell membranes. In outline: (§5)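 Membranes came from autopsy anterior pituitary or a surgical prostate cancer specimen, homogenized in 50 mM Tris-HCl pH 7.4 with protease inhibitors and ultracentrifuged. 50–160 µg protein was incubated with 60-80,000 cpm [125I][D-Trp6]GnRH-I and competitor (10^-12–10^-6 M). Bound ligand was pelleted through ice-cold 1.5% BSA buffer and gamma-counted. IC50 (50% inhibition of specific binding) came from curve fitting; mean ± SE of 2–3 experiments, duplicate or triplicate.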
A general note: Displacement assays read how much labelled ligand stays bound in the presence of the test substance.

Series [10] deals with T1, Gonadotropin-releasing hormone receptor. The series is described as follows: Displacement of [125I][D-Trp6]GnRH1 from GnRH receptor expressed in human prostate cancer membrane by gamma counting. The class given is cell membranes, Prostate gland. In a few lines:
as §5

Series [11] has as its system MCF7. The series is described as follows: Cellular uptake in human MCF7 cells at 4 uM after 6 hrs by flow cytometer. The following applies: mcf7, 6 h. The class given is ADME, cell-based. In a few lines:
as §3

Series [12] is described as follows: Octanol-water partition coefficient, log P of the compound by shake flask method. Format: physicochemical. In a few lines: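 Shake-flask octanol/water partitioning with RP-HPLC quantitation. P calculated as the ratio of octanol to water HPLC peak areas, then converted to logP.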
Series [13] is described as follows: Metabolic stability […] assessed as alpha-chymotrypsin-mediated compound degradation after 8 hrs by LC-MS analysis. Format: ADME, cell-free. The note with it: read-out: Drug degradation. In a few lines:
as §4

For `CCC(=O)NCCCC[C@H](NC(=O)[C@H](Cc1c[nH]c2ccccc12)NC(=O)[C@H](Cc1cnc[nH]1)NC(=O)[C@@H]1CCC(=O)N1)C(=O)N[C@@H](Cc1cnc[nH]1)C(=O)N[C@@H](CC(=O)O)C(=O)N[C@@H](Cc1c[nH]c2ccccc12)C(=O)N[C@@H](CCCCNC(=O)CO/N=C(\C)[C@]1(O)Cc2c(O)c3c(c(O)c2[C@@H](O[C@H]2C[C@H](N)[C@H](O)[C@H](C)O2)C1)C(=O)c1c(OC)cccc1C3=O)C(=O)N1CCC[C@H]1C(=O)NCC(N)=O`, the Stability result in series [1] was “Stable”; in the series on Serum, “Unstable”. The Drug metabolism entry in series [2] and in series [8] was “Active” in each case. In addition, the values for the IC50 with HT-29 [3] and in the series on MCF7 [4] were 17.2 µM and 3.6 µM, respectively. In addition, the Drug uptake entry with MCF7 [5] and in the series with HT-29 [7] was “Dose-dependent effect” in each case. Besides, the metabolised at 6 h in [6] was 45%.
On to `COc1cccc2c1C(=O)c1c(O)c3c(c(O)c1C2=O)C[C@@](O)(/C(C)=N/OCC(=O)NCCCC[C@@H](NC(=O)[C@H](Cc1ccc(O)cc1)NC(=O)[C@H](CO)NC(=O)[C@H](Cc1c[nH]c2ccccc12)NC(=O)[C@H](Cc1cnc[nH]1)NC(=O)[C@@H]1CCC(=O)N1)C(=O)N[C@@H](CC(C)C)C(=O)N[C@@H](CCCNC(=N)N)C(=O)N1CCC[C@H]1C(=O)NCC(N)=O)C[C@@H]3O[C@H]1C[C@H](N)[C@H](O)[C@H](C)O1`, for which the IC50 came out at 20.2 µM in the series with HT-29 [3], 4.1 µM with MCF7 [4], 0.00162 µM in series [9] and 0.0165 µM in [10]. Also, the Drug uptake entry in the series with MCF7 [5] and in the series on HT-29 [7] was “Dose-dependent effect” throughout.
For the molecule `CCCCCCCCCCCCCC(=O)NCCCC[C@H](NC(=O)[C@H](Cc1c[nH]c2ccccc12)NC(=O)[C@H](Cc1cnc[nH]1)NC(=O)[C@@H]1CCC(=O)N1)C(=O)N[C@@H](Cc1cnc[nH]1)C(=O)N[C@@H](CC(=O)O)C(=O)N[C@@H](Cc1c[nH]c2ccccc12)C(=O)N[C@@H](CCCCNC(=O)CO/N=C(\C)[C@]1(O)Cc2c(O)c3c(c(O)c2[C@@H](O[C@H]2C[C@H](N)[C@H](O)[C@H](C)O2)C1)C(=O)c1c(OC)cccc1C3=O)C(=O)N1CCC[C@H]1C(=O)NCC(N)=O`, the Drug uptake in the series with MCF7 [11] was 41.3%; in the series on MCF7 [5], “Dose-dependent effect”; with HT-29 [7], “Dose-dependent effect”. In addition, the Stability entry in [1] is “Stable”. The Drug metabolism entry in [2] and in series [8] was “Active” in each case. Moreover, the values for the IC50 in the series with HT-29 [3] and with MCF7 [4] were 37.4 µM and 6.8 µM, respectively. Besides, the lipophilicity (logP) in series [12] was -0.596.
As for `COc1cccc2c1C(=O)c1c(O)c3c(c(O)c1C2=O)C[C@@](O)(/C(C)=N/OCC(=O)NCCCC[C@H](NC(=O)[C@H](Cc1c[nH]c2ccccc12)NC(=O)[C@H](CC(=O)O)NC(=O)[C@H](Cc1cnc[nH]1)NC(=O)[C@H](CCCCNC(=O)CC(C)C)NC(=O)[C@H](Cc1c[nH]c2ccccc12)NC(=O)[C@H](Cc1cnc[nH]1)NC(=O)[C@@H]1CCC(=O)N1)C(=O)N1CCC[C@H]1C(=O)NCC(N)=O)C[C@@H]3O[C@H]1C[C@H](N)[C@H](O)[C@H](C)O1`, the results for the Stability result (in [1]; in the series on Serum) were “Stable” and “Unstable”, respectively. For the same molecule, the Drug metabolism result in series [2] and in series [8] was “Active” each time. In addition, the IC50 in the series on HT-29 [3] is 16.4 µM; in the series with MCF7 [4], 2.5 µM. For the same molecule, the Drug uptake entry with MCF7 [5] and in the series with HT-29 [7] was “Dose-dependent effect” each time. Further, the metabolised at 6 h in series [6] worked out at 34%. Further, the metabolised at 8 h in series [13] was 50%.
Turning to `CCCCCC(=O)NCCCC[C@H](NC(=O)[C@H](Cc1c[nH]c2ccccc12)NC(=O)[C@H](Cc1cnc[nH]1)NC(=O)[C@@H]1CCC(=O)N1)C(=O)N[C@@H](Cc1cnc[nH]1)C(=O)N[C@@H](CC(=O)O)C(=O)N[C@@H](Cc1c[nH]c2ccccc12)C(=O)N[C@@H](CCCCNC(=O)CO/N=C(\C)[C@]1(O)Cc2c(O)c3c(c(O)c2[C@@H](O[C@H]2C[C@H](N)[C@H](O)[C@H](C)O2)C1)C(=O)c1c(OC)cccc1C3=O)C(=O)N1CCC[C@H]1C(=O)NCC(N)=O`, the Stability result in series [1] is on record as “Stable”. Moreover, the Drug metabolism entry in series [2] and in series [8] was “Active” each time. Besides, the IC50 is 20.1 µM with HT-29 [3] and 1.5 µM with MCF7 [4]. For the same molecule, the Drug uptake entry with MCF7 [5] and in the series on HT-29 [7] was “Dose-dependent effect” each time. Moreover, the metabolised at 6 h in series [6] stood at 30%. In addition, the Drug degradation in the series on Serum came out at 90%.
On to `COc1cccc2c1C(=O)c1c(O)c3c(c(O)c1C2=O)C[C@@](O)(/C(C)=N/OCC(=O)NCCCC[C@H](NC(=O)[C@H](Cc1c[nH]c2ccccc12)NC(=O)[C@H](CC(=O)O)NC(=O)[C@H](Cc1cnc[nH]1)NC(=O)[C@H](CCCCN)NC(=O)[C@H](Cc1c[nH]c2ccccc12)NC(=O)[C@H](Cc1cnc[nH]1)NC(=O)[C@@H]1CCC(=O)N1)C(=O)N1CCC[C@H]1C(=O)NCC(N)=O)C[C@@H]3O[C@H]1C[C@H](N)[C@H](O)[C@H](C)O1`, for which the figures for the IC50 in the series with HT-29 [3] and in the series with MCF7 [4] were 8.1 µM and 2.6 µM, respectively. The Drug uptake entry in the series on MCF7 [5] and in the series on HT-29 [7] was “Dose-dependent effect” throughout.
Consider `C/C=C/C(=O)NCCCC[C@H](NC(=O)[C@H](Cc1c[nH]c2ccccc12)NC(=O)[C@H](Cc1cnc[nH]1)NC(=O)[C@@H]1CCC(=O)N1)C(=O)N[C@@H](Cc1cnc[nH]1)C(=O)N[C@@H](CC(=O)O)C(=O)N[C@@H](Cc1c[nH]c2ccccc12)C(=O)N[C@@H](CCCCNC(=O)CO/N=C(\C)[C@]1(O)Cc2c(O)c3c(c(O)c2[C@@H](O[C@H]2C[C@H](N)[C@H](O)[C@H](C)O2)C1)C(=O)c1c(OC)cccc1C3=O)C(=O)N1CCC[C@H]1C(=O)NCC(N)=O`, for which the Stability result is given as “Stable” in series [1] and “Unstable” with Serum. In addition, the Drug metabolism result in series [2] and in series [8] was “Active” throughout. Further, the IC50 in the series with HT-29 [3] worked out at 13.6 µM; in the series on MCF7 [4], 1.6 µM. Moreover, the Drug uptake result in the series with MCF7 [5] and with HT-29 [7] was “Dose-dependent effect” in each case. The metabolised at 6 h in series [6] was 50%.

For orientation: IC50 means the concentration that gives 50% inhibition. A high value points to lower potency. One may read the logP as a log measure of how a compound divides between an organic and an aqueous phase.

The values are drawn from ChEMBL document CHEMBL2086240, “Enhanced cellular uptake and in vitro antitumor activity of short-chain fatty acid acylated daunorubicin-GnRH-III bioconjugates” (Eur J Med Chem, 2012).
